Most compounds without a hit are left out; they make up all but 1.3% or so of the library.
proCasp7 act = procaspase-7 activators, primary screen, counter-screen for procaspase-3 activator project, biochemical, absorbance, HTS, human; 330,000 tested, 0.093% active; recombinant procaspase-7, Ac-DEVD-pNA absorbance 405 nm; D23A/D198A/D206A triple mutant, cannot self-cleave; scale: DMSO 0, 5 µM enzyme 100; Caspase-7 (Homo sapiens), P55210; activation, % at 8.5 µM;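 active = percent activation above the screen-wide mean plus 3 SD, cut at about 25% in these data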
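Assay system: Uncleavable procaspase-7 mutant enzyme | Input: 2 µM procaspase-7 mutant as dispensed | Timing: 1 h compound preincubation, 2 h substrate cleavage, 25 °C | Repeats: One well per compound | Control set: DMSO wells as 0%, DMSO with 5 µM added PC-7 as 100% | Technique: Epi-absorbance of released pNA at 405 nm, two timepoints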
CHT block = inhibitors of human choline transporter CHT. High affinity choline transporter 1 (Homo sapiens), Q9GZV3. CHT-expressing cells, membrane potential dye, choline response; stronger effect = lower value. B-score at 10 µM. 310,000 tested, 0.86% active;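 active = B-score over 3 SD under the library average, and starting fluorescence ratio not unusually high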;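 note: choline stimulus applied at its EC90 after an EC20 pre-addition; B-score computed on integrated fluorescence ratio after choline addition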
Target sequence (Q9GZV3 whole entry, looked up): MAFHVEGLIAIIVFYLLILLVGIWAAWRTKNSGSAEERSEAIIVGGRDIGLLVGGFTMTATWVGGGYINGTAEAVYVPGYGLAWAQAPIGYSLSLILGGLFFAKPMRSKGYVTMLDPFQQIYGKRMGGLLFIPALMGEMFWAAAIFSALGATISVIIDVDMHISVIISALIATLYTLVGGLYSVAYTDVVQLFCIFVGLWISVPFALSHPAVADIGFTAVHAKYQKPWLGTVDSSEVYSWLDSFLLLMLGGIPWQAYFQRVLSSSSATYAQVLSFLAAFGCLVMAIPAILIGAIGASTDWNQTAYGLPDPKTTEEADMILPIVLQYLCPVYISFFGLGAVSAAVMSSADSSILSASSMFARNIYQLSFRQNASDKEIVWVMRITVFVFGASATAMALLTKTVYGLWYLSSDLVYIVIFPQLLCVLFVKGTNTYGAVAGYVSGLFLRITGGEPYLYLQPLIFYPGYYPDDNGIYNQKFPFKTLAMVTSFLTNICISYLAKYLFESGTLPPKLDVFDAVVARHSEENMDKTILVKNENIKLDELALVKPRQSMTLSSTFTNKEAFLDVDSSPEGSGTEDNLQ
procasp3 activ = activators of human procaspase-3 D3A mutant, primary screen, biochemical, absorbance, PC-3 D3A mutant, single concentration; activation, % at 8.5 µM; Caspase-3 (Homo sapiens), P42574; 330,000 tested, 0.11% active; recombinant procaspase-3 D3A, Ac-DEVD-pNA absorbance 405 nm;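 active = activation above the mean of all tested compounds plus 3 SD, cut at about 21% in these data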;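 note: 0% = DMSO alone and 100% = DMSO wells spiked with extra 5 µM PC-3 D3A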
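Technique: 405 nm absorbance of p-nitroaniline, reads at 0 and 120 min; Test system: Procaspase-3 D3A mutant; Incubation: 1 h enzyme-compound preincubation, then 2 h substrate reaction, 25 °C; Repeats: singlicate, each compound tested once; Benchmarks: low control DMSO wells, high control DMSO plus 5 µM PC-3 D3A.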
CHT allo act = CHT positive allosteric modulators, primary screen, cell-based, membrane potential dye, choline EC20; AID 488977, 2010; 310,000 tested, 0.49% active; B-score at 10 µM; High affinity choline transporter 1 (Homo sapiens), Q9GZV3; CHT-expressing cells; stronger effect = higher value; LV-AA mutant CHT in HEK293 cells;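 active = initial fluorescence not abnormally high and integrated response B-score, plate-corrected, over 3 SD above library mean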
CHT activ conf = CHT activators, confirmation, cell-based, membrane potential dye, duplicate; shares compounds with CHT allo act; AID 504833, 2011; 2,500 tested, 91% active; CHT-expressing cells, membrane potential dye fluorescence (FDSS); % of choline EC20–EC90 response window; HEK293 expressing CHT LV-AA mutant; choline added at its EC20; activation, % at 10 µM;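 active = primary screen active, with duplicate mean activation above negative control mean plus 3 SD, cut at about 11% in these data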
HEK293 MP dye = membrane potential response in parental HEK293 cells, counter-screen for CHT activator project, cell-based, membrane potential dye; shares compounds with CHT allo act; membrane potential dye fluorescence (FDSS); measured after EC20 choline addition; ratio readout change at 10 µM, hits read low; 2,500 tested, 62% active;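 active = duplicate-averaged ratio beyond 3 SD from buffer wells, up or down, though filed actives are nearly all decreases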
Starred values were filed as active, the others as inactive; i = inactive; x = not tested or not shown.

SMILES | proCasp7 act | CHT block | procasp3 activ | CHT allo act | CHT activ conf | HEK293 MP dye
C[n+]1c2n(c3ccccc31)N=C(c1ccc(-c3ccccc3)cc1)CS2 | 8.3 | i | -4.0 | 7.94* | 39.5* | -35.3*
CCOc1cc(NC(=O)c2ccco2)c(OCC)cc1NC(=O)c1ccco1 | -1.8 | i | 7.1 | 10.9* | 21.0* | i
O=C(NC1CCCC1)C1CCN(C(=O)c2ccc(Cl)cc2)CC1 | 7.0 | i | 2.3 | i | x | x
CCOC(=O)c1oc2cc(O)cc(C)c2c(=O)c1-c1cscn1 | 5.5 | i | -6.3 | i | x | x
CC(C)C[C@H]1CN=C(Nc2ccccc2)N1CC1CCC(C(C)(C)C)CC1 (stereo partly specified) | 3.9 | i | -0.6 | 28.5* | 59.0* | i
CC(=O)c1cnc(Nc2nc(C)c3ccccc3n2)nc1C | 3.3 | i | 0.7 | i | 44.4* | -45.5*
O=C(C1CCN(CC2CC=CCC2)CC1)N(CCc1ccccc1)Cc1ccccc1 (stereo unspecified) | -40.8 | i | -0.9 | i | 3.9 | i
O=C(NC1CCCC1)C1CCN(C(=O)c2ccccc2Cl)CC1 | 4.1 | i | 1.9 | i | x | x
CCOc1ccc(-c2nnc(-c3ccncc3)o2)cc1OCC | -10.6 | i | 9.9 | i | 61.2* | -49.3*
C#CCN1C=C(C(=O)OCC)C(C)N(Cc2ccccc2I)S1(=O)=O (stereo unspecified) | -2.4 | x | -5.5 | x | x | x
CCCCCCCCN1[C@@H](CC(=O)OCC)c2cc(C(F)(F)F)ccc2S1(=O)=O | 2.4 | i | 0.4 | i | x | x
COc1c(N2CCNC(C)C2)c(F)cc2c(=O)c(C(=O)O)cn(C3CC3)c12 (stereo unspecified) | -10.9 | i | -3.8 | 6.69* | 35.9* | -44.6*
CCc1ccc(NC(=O)CSc2nc3ccccc3c(=O)n2CCCN2CCC(C)CC2)cc1 | 6.0 | i | -0.3 | i | 17.2* | i
Nc1c(C(=O)NCc2ccc3c(c2)OCO3)c2nc3ccccc3nc2n1CCCN1CCOCC1 | -16.7 | i | 1.3 | 7.41* | 11.6* | i
N#Cc1c(Nc2ccccc2)sc(C(=O)C2CC2)c1N | -13.8 | i | -1.3 | i | x | x
CN(C)c1ccnc2sc3c(NCC(O)CO)ncnc3c12 (stereo unspecified) | -0.8 | i | 9.8 | 6.69* | 49.7* | -44.3*
CC(OC(=O)/C=C/c1ccco1)C(=O)NC1CCCCC1C (stereo unspecified) | -2.2 | x | -0.6 | x | x | x
O=C(Nc1ccnn1C1CCN(Cc2cccc(OCCO)c2)CC1)C1CC1 | -7.8 | i | 3.7 | i | x | x
Cn1c(C(=O)NCCCN2CCCC2=O)cc2c(=O)n(C)c3ccccc3c21 | 7.5 | i | 4.3 | i | 27.3* | -31.6*
CCS(=O)(=O)N1CCC(C(=O)Nc2ccccc2OC)CC1 | 9.5 | i | -1.3 | i | x | x
Cc1cccc2c(=O)cc(C)n(CC(=O)N3CCOCC3)c12 | 9.2 | i | 4.4 | 10.5* | 47.1* | i
CCCCN(C)C(=O)CCC(=O)Nc1ccc2nc(N3CCOCC3)cc(C)c2c1 | 13.4 | i | 0.7 | 7.71* | 48.1* | -34.4*
Cc1cc([N+](=O)[O-])nn1CCCC(=O)NCc1ccc(F)cc1 | -8.1 | i | -4.0 | i | x | x
COc1ccc(-c2nnc(-c3cccnc3)o2)cc1OC | 5.2 | i | -3.4 | 7.46* | 30.8* | -32.3*
COCC(=O)n1nc(NCc2ccc(OC)cc2)nc1NCc1ccc(OC)cc1 | 1.2 | i | 1.0 | i | 10.1* | i
SMILES | proCasp7 act | CHT block | procasp3 activ | CHT allo act | CHT activ conf | HEK293 MP dye
COc1cc(C2NC(=O)CCC2[N+](=O)[O-])cc(Br)c1OC (stereo unspecified) | -0.7 | i | -0.5 | i | x | x
O=C(c1cc(COc2cccc(C(F)(F)F)c2)on1)N1CCC(Oc2cccnc2)CC1 | -8.3 | i | 2.9 | i | x | x
Cc1cc(C)n2nc(C(=O)Nc3ccc(S(=O)(=O)N4CCCCC4)cc3)nc2n1 | 1.2 | i | 0.4 | i | 21.7* | -23.9*
CC(C)C[C@H](NC(=O)N1CCn2c1nc1ccccc12)C(=O)N[C@H](Cc1ccccc1)C(=O)O | -14.4 | i | 13.2 | i | x | x
CCOC(=O)C1(Cc2ccccc2C(F)(F)F)CCN(Cc2ccon2)CC1 | -9.1 | i | -2.5 | 6.95* | 20.3* | i
COc1ccc(CNc2oc(-c3cccc4ccccc34)nc2C#N)cc1 | 14.6 | i | 11.5 | i | x | x
Cc1csc2c(NCCCN3CCOCC3)ncnc12 | -0.2 | i | -5.9 | i | 41.4* | -37.6*
O=C(Cc1cccs1)N(Cc1ccco1)C1(C(=O)NC2CCCC2)CCCCC1 | 8.5 | i | 4.9 | 10.3* | 40.6* | i
CN(CC(=O)Nc1ccc(Cl)c(C(F)(F)F)c1)C(=O)c1ccc(N2CCOCC2)c([N+](=O)[O-])c1 | -0.7 | i | -5.3 | i | x | x
Cn1c(=O)c2c(-c3ccccc3)n(CCCN3CCOCC3)cc2n(C)c1=O | -3.4 | i | -10.5 | i | 78.6* | -52.2*
COCC1CCN(C(=O)c2ccc(OC)c(OC3CCN(C(C)C)CC3)c2)CC1 | x | i | x | i | x | x
CCCCNC(=O)CCC(=O)Nc1ccc2nc(N3CCC(C)CC3)cc(C)c2c1 | 13.8 | i | 0.0 | i | 37.5* | -35.2*
O=C(NC1CCCC1)C(c1ccsc1)N(Cc1ccco1)C(=O)Cc1cccs1 (stereo unspecified) | 9.8 | i | 0.7 | 7.44* | 32.7* | i
CC(C)(C)C(CO)NC(=O)c1ccc[nH]1 (stereo unspecified) | 5.2 | x | -0.4 | x | x | x
CCCC(C(=O)NC1CCCCC1)N(Cc1ccco1)C(=O)CNS(=O)(=O)c1ccccc1 (stereo unspecified) | 3.3 | i | -1.4 | 8.42* | 33.3* | i
Cc1c(C)c2ccc(OCC(=O)N[C@@H](Cc3ccccc3)C(=O)O)cc2oc1=O | 9.7 | i | 6.5 | i | x | x
Cn1c(-c2ccc3c(c2)OCO3)cnc1NCc1ccccc1 | -2.6 | i | 0.8 | i | x | x
COc1cc(NC(=O)Cn2ccsc2=N)cc(OC)c1 | -5.2 | i | -4.2 | i | x | x
CCc1cc2c(COC(=O)c3cccc(S(C)(=O)=O)c3)cc(=O)oc2cc1O | -21.8 | i | -18.5 | i | x | x

Screening data deposited in PubChem BioAssay by several laboratories.
